The values that follow come from paper PMC6210075 (ACS Omega, 2018).

pIC50, pKi: −log10 of the molar value.

The target in assay [1] is T1, serine hydrolases (Mus musculus, UniProt O08914).
T1 sequence (O08914 1-579): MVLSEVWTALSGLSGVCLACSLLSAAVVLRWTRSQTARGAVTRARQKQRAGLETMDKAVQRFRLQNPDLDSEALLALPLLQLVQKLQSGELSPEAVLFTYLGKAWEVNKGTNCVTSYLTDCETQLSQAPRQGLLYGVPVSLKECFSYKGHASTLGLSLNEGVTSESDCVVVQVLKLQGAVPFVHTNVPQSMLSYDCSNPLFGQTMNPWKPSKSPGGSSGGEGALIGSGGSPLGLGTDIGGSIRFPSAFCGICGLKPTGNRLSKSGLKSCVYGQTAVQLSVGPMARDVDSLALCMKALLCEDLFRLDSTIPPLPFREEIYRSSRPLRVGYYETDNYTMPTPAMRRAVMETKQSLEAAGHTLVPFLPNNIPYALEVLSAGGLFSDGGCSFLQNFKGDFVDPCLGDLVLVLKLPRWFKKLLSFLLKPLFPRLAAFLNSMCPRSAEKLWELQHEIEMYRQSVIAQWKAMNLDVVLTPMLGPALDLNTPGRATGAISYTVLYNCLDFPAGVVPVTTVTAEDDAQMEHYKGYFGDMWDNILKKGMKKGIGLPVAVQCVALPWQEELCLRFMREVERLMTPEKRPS
The assay is described as follows: Activity-based protein profiling. Particulars: mouse brain tissue homogenate, inhibitor 20 µM. In kind it is biochemical.

Assay [2] deals with serine hydrolases. The assay is described as follows: Activity-based protein profiling. Type of assay: biochemical, mouse. Particulars: mouse liver tissue homogenate, inhibitor 20 µM.
Assay [3] concerns the target T2, human FAAH (Homo sapiens, UniProt O00519).
T2 sequence (O00519 1-579): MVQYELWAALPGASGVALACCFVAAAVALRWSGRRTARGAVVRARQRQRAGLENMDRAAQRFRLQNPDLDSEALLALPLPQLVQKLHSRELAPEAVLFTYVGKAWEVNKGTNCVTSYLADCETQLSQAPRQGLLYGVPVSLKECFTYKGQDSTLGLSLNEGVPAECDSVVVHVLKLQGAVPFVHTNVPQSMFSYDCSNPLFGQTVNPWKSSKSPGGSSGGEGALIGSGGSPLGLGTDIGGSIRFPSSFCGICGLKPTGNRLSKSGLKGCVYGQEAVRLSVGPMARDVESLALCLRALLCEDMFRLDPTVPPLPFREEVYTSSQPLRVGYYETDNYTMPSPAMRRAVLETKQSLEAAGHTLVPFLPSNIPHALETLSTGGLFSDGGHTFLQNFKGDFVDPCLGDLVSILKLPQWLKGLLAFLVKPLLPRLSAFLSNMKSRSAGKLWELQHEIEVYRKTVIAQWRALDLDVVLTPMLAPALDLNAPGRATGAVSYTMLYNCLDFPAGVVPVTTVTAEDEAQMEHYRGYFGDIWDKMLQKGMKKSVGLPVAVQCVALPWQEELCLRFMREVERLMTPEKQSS
The experiment in a line: Ki and kinact determination on FAAH. Type of assay: biochemical. A digest of the protocol:
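Crude baculovirus-expressed recombinant FAAH (High Five cell S9 fraction in 50 mM Tris/HCl pH 8.0, 1 mM CHAPS, 10% glycerol). OMP (100 μM final) was mixed with a range of test compound concentrations and held 5 min at 37 °C.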

Assay [4] has as its target T3, mouse sEH (Mus musculus, UniProt P34914).
T3 sequence (P34914 1-554): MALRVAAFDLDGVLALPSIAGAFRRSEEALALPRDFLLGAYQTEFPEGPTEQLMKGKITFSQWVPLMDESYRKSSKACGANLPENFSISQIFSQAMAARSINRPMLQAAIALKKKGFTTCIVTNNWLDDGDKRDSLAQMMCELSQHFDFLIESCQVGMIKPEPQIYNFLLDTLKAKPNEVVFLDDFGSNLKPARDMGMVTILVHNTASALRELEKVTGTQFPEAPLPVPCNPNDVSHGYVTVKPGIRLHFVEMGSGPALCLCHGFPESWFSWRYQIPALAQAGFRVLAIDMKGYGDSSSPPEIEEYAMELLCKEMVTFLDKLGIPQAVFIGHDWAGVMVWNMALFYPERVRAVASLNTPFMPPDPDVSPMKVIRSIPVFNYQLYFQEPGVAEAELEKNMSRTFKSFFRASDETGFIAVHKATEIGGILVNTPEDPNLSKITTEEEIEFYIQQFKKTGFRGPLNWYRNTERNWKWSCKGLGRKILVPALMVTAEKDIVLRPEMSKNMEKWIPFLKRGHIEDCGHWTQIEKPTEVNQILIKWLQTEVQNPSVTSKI
The assay is described as follows: sEH fluorescent inhibition assay, recombinant mouse sEH. Type of assay: biochemical.

The target in assay [5] is T4, human sEH (Homo sapiens, UniProt P34913).
T4 sequence (P34913 1-555): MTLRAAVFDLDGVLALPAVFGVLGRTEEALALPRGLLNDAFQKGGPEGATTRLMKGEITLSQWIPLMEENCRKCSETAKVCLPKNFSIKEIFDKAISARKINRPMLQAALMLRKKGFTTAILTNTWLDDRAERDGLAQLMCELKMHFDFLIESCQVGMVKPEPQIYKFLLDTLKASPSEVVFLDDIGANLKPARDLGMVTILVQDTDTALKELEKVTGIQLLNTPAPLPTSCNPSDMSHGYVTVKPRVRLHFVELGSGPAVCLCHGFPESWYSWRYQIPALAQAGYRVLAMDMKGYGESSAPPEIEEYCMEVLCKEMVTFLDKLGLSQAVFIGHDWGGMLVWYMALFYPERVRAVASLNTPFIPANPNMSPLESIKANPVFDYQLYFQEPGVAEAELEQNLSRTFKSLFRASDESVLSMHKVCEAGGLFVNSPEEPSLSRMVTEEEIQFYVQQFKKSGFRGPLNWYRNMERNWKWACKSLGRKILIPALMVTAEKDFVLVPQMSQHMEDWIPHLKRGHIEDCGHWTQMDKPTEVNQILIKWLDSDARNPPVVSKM
The assay is described as follows: sEH fluorescent inhibition assay. Type of assay: biochemical.

The target of assay [6] is T2, human FAAH. The experiment in a line: FAAH fluorescent inhibition assay. Type of assay: biochemical.

`O=C(Nc1ccc(C(F)(F)F)cc1F)N1CCC(Cc2cccc(Oc3ccc(C(F)(F)F)cn3)c2)CC1` [compound 18]: in assay [1], the “intensity of the FAAH band (ABPP)” value is recorded as “does not appear to fully inhibit the band corresponding to FAAH”. Also, the “other serine hydrolase bands (ABPP)” value in assay [2] was “neither 11, 13, 14, 18, nor PF-3845 had any effect on the intensity of other bands”. In assay [3], the pKi is 7.62, the kinact is 0.000283 s⁻¹ and the kinact/KI was 700000 M⁻¹ s⁻¹. Further, the negative logarithm of the IC50 (pIC50) in assay [4] was 6.44. Moreover, in assay [5] (compared to 11), the “difference in potency on sEH” value is less than 3 fold. Besides, the “difference in potency on FAAH” value in assay [6] (compared to 11) is listed as less than 3 fold.
On to `O=C(Nc1cccnc1)N1CCC(Cc2cccc(Oc3ccc(C(F)(F)F)cn3)c2)CC1` [PF-3845, reference compound], for which the “intensity of the FAAH band (ABPP)” value in assay [1] is “reduced”. Besides, the “other serine hydrolase bands (ABPP)” value in assay [2] is given as “neither 11, 13, 14, 18, nor PF-3845 had any effect on the intensity of other bands”. In assay [3], this molecule gave a pKi of 8.46. The pIC50 in assay [4] was 5.92; in assay [5] it was 4.92; in assay [6] it was 9.19.

As usually defined, the pKi is the Ki on a negative log10 scale, so that one unit is a factor of ten. The low end stands for a high Ki, the high end for a low Ki. By kinact is commonly meant the maximal first-order rate at which the target is inactivated. One may read the kinact/KI as the second-order rate constant of inactivation. As usually defined, the pIC50 is the IC50 on a negative log10 scale, so that one unit is a factor of ten.
